Published values gathered from unrelated publications.
Compare with care: the assays were run in different laboratories.
Observed: cell growth or viability

COc1ccc2[nH]c(C(=O)Nc3nc(CC(=O)NN=Cc4cccc5ccccc45)cs3)cc2c1 (mixture of isomers) — IC50 (HepG2; MTT): 24.2 µM
CCSc1nc(C2CC2)cc(C(F)(F)F)n1 — CC50 (HEK-293T; ATP luminescence; 24 h): > 60 µM
O[C@@H](CN1CCN(C(c2ccccc2)c2ccccc2)CC1)c1cc(Cl)cc2c1-c1ccc(Cl)cc1C2 — CC50 (HepG2; 48 h): > 50 µM
Clc1ccc(OC2=CC(c3ccc[nH]3)=N/C2=C\NC23CC4CC(CC(C4)C2)C3)cc1 — IC50 (HepG2; MTT; 48 h): 14.5 µM
CCCCNCC(O)c1cc(Cl)cc2c1-c1ccc(Cl)cc1C2 (racemic) — CC50 (HepG2; 48 h): 6.4 µM
CCS(=O)(=O)c1nc(C2CC2)cc(C(F)(F)F)n1 — CC50 (HEK-293T; ATP luminescence; 24 h): 29 µM
O=C(Cc1csc(NC(=O)c2cc3ccccc3[nH]2)n1)NN=Cc1cccc2ccccc12 (mixture of isomers) — IC50 (HepG2; MTT): 36 µM
COc1ccccc1C(=O)/C=C/c1cn(Cc2cn(-c3ccnc4cc(Cl)ccc34)nn2)c2ccccc12 — viability (HepG2; MTT; 100 µM, 24 h): > 90%
O[C@@H](CNCCN1CCN(C(c2ccccc2)c2ccccc2)CC1)c1cc(Cl)cc2c1-c1ccc(Cl)cc1C2 — CC50 (HepG2; MTT; 72 h): 27.1 µM
CC[S+]([O-])c1nc(-c2ccccc2)cc(C(F)(F)F)n1 (stereo not shown) — CC50 (HEK-293T; ATP luminescence; 24 h): > 60 µM
